Experimental data as given in ChEMBL document CHEMBL3865814, “Chemical Constituents Isolated from the Root Bark of Cudrania tricuspidata and Their Potential Neuroprotective Effects” (J Nat Prod, 2016).

How the values were obtained:
Format in all cases: functional, cell-based
[1] = Neuroprotective activity in human SH-SY5Y cells assessed as reduction in oxygen glucose deprivation-induced cell death incubated for 16 hrs under hypoxic condition followed by incubation for 24 hrs under normoxic condition by MTT assay
Outline: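 After 24 h plating (2 × 10^4/well, DMEM with 10% FBS and glucose), medium was switched to serum- and glucose-free RPMI and samples or vehicle added. Cells were held 16 h under 95% N2/5% CO2, then reoxygenated 24 h in RPMI with 10% FBS and glucose at 37 °C. Viability was by MTT at A540. EC50 is half-maximal protection, mean of triplicates.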

[2] = Neuroprotective activity in human SH-SY5Y cells assessed as reduction in 1-methyl-4-phenylpyridinium ion-induced cell death after 48 hrs by MTT assay
Outline: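 SH-SY5Y cells in DMEM with 10% heat-inactivated FBS and 1% penicillin/streptomycin were seeded at 2 × 10^4 cells/well for 24 h, then exposed to 2 mM MPP+ for 48 h. MTT (0.5 mg/mL in PBS) was added for 4 h at 37 °C, formazan dissolved in DMSO and absorbance read at 540 nm. EC50 is the concentration giving half-maximal protection, mean of triplicates.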

[3] = Neuroprotective activity in human SH-SY5Y cells assessed as reduction in 6-OHDA-induced cell death measured after 24 hrs by MTT assay
Outline: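 Cells were seeded at 2 × 10^4 per well and grown 24 h in DMEM with 10% heat-inactivated FBS at 37 °C under 5% CO2. They were then co-treated with graded sample concentrations and 100 μM 6-OHDA for 24 h. Viability was by MTT (0.5 mg/mL, 4 h, 37 °C), DMSO solubilization and A540. EC50 is half-maximal protection, mean of triplicate determinations.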

With CC(C)=CCc1c(O)c(O)cc2c(=O)c3c4c(c(O)cc3oc12)C(C)(C)C(C)O4 (stereo not given) the EC50 [1] was 34.9 µM and the EC50 [2] was over 50 µM.
CC(C)=CCOc1c2ccoc2cc2oc(=O)ccc12 [ISOIMPERATORIN] gave an EC50 [3] of 9.2 µM, an EC50 [1] of 3.5 µM and an EC50 [2] of over 50 µM.
CC1(C)C=Cc2cc3ccc(=O)oc3cc2O1 [XANTHYLETIN] gave an EC50 [3] of 8 µM.
In the case of CC(C)=CCc1c(O)c(O)cc2oc3c4c(cc(O)c3c(=O)c12)OC(C)C4(C)C (stereo not given) [CUDRATRICUSXANTHONE J], the EC50 [1] is reported as over 50 µM and the EC50 [2] is reported as 8.1 µM.
For CC1Oc2cc3oc4c5c(c(O)cc4c(=O)c3c(O)c2C1(C)C)OC(C(C)(C)O)C5 (stereo not given), the EC50 [1] was 6 µM and the EC50 [2] was over 50 µM.
For CC(C)=CCc1c2c(c(O)c3c(=O)c4ccc(O)c(O)c4oc13)C(C)(C)C(C)O2 (stereo not given), the EC50 [1] was 17.2 µM and the EC50 [2] was over 50 µM.
With COCc1ccc(O)cc1 the EC50 [1] was 7.9 µM and the EC50 [2] was over 50 µM.
With C=CC(C)(C)c1c(OC)cc(O)c2c(=O)c3c(cc(O)c4oc(C(C)(C)O)cc43)oc12 the EC50 [1] was over 50 µM and the EC50 [2] was 10.3 µM.
Work on CCCCCCCC/C=C\CCCCCCCC(=O)O [OLEIC ACID] yielded an EC50 [3] of 9.5 µM.
In the case of O=c1ccoc2cc(O)cc(O)c12, the EC50 [3] is reported as 1.9 µM.
For C=CC(C)(C)c1c(OC)cc(O)c2c(=O)c3c(CC(O)C(=C)C)c(O)c(O)cc3oc12 (stereo not given), the EC50 [1] was 2.9 µM and the EC50 [2] was over 50 µM.
For C=CC(C)(C)c1c(OC)cc(O)c2c(=O)c3c(CC=C(C)C)c(O)c(O)cc3oc12 [CUDRAXANTHONE D], the EC50 [1] was 4.8 µM and the EC50 [2] was over 50 µM.
Compound CC(C)=CCOc1c2occc2cc2ccc(=O)oc12 [PENTOSALEN] has an EC50 [1] of 8.4 µM and an EC50 [2] of over 50 µM.
COc1c(C(C)=O)ccc2c1C=CC(C)(C)O2 showed an EC50 [1] of 22.3 µM and an EC50 [2] of over 50 µM.
With CC1Oc2cc(O)c3c(=O)c4c5c(c(O)cc4oc3c2C1(C)C)OC(C)(C)C=C5 (stereo not given) the EC50 [1] was 3.5 µM and the EC50 [2] was over 50 µM.
Compound COc1cc(/C=C/C(=O)CC(=O)/C=C/c2ccc(O)c(OC)c2)ccc1O [CURCUMIN] has an EC50 [3] of 6.2 µM.
In the case of CC1(C)C=Cc2c(c(O)cc3c(=O)c4c(O)c5c(cc4oc23)OC(CO)C5(C)C)O1 (stereo not given), the EC50 [1] is reported as 11.2 µM and the EC50 [2] is reported as over 50 µM.
Compound O=Cc1ccc(O)cc1 [4-HYDROXYBENZALDEHYDE] has an EC50 [3] of 30.2 µM.
C=CC(C)(C)c1c(O)cc(O)c2c(=O)c3c4c(c(O)cc3oc12)OC(C)(C)C=C4 gave an EC50 [1] of 33.3 µM and an EC50 [2] of over 50 µM.
For CC(C)=CC1Oc2cc(O)ccc2-c2oc3cc4c(c(O)c3c(=O)c21)C=CC(C)(C)O4 (stereo not given) [CUDRAFLAVONE A], the EC50 [3] was 15.5 µM, the EC50 [1] was 13.5 µM and the EC50 [2] was over 50 µM.
For C=C1CC[C@H](O)C(C)(C)[C@@H]1CC/C(C)=C/CC/C=C(\C)CC/C=C(\C)CCC=C(C)C, the EC50 [3] was 7.2 µM, the EC50 [1] was 6.5 µM and the EC50 [2] was over 50 µM.
In the case of C=C(C)C(O)Cc1c(OC)c(O)cc2oc3c4c(cc(O)c3c(=O)c12)OC(CO)C4(C)C (stereo not given), the EC50 [1] is reported as 28.5 µM and the EC50 [2] is reported as over 50 µM.
Compound CC(C)=CCc1cc2ccc(=O)oc2cc1O [DEMETHYLSUBEROSIN] has an EC50 [1] of 8.6 µM and an EC50 [2] of 0.2 µM.
Compound C=C(C)[C@@H]1CC[C@]2(C(=O)O)CC[C@]3(C)[C@H](CC[C@@H]4[C@@]5(C)CC[C@H](O)C(C)(C)[C@@H]5CC[C@]43C)[C@@H]12 [BETULINIC ACID] has an EC50 [2] of 4.3 µM.
Work on C[C@H]1[C@H](C)CC[C@]2(C)CC[C@]3(C)C(=CC[C@@H]4[C@@]5(C)CC[C@H](O)C(C)(C)[C@@H]5CC[C@]43C)[C@H]12 yielded an EC50 [1] of 13.3 µM and an EC50 [2] of over 50 µM.
NCCC(=O)N[C@@H](Cc1c[nH]cn1)C(=O)O [CARNOSINE] gave an EC50 [1] of 3 µM.
Compound COC(=O)c1ccc(O)cc1O [METHYL 2,4-DIHYDROXYBENZOATE] has an EC50 [1] of 35.5 µM and an EC50 [2] of over 50 µM.
CC1Oc2cc3oc4c5c(c(O)cc4c(=O)c3c(O)c2C1(C)C)OC(C)(C)C(O)C5 (stereo not given) showed an EC50 [1] of 23.6 µM and an EC50 [2] of over 50 µM.
CC1(C)CCc2cc(C3CC(=O)c4c(O)cc5c(c4O3)CCC(C)(C)O5)c(O)cc2O1 (stereo not given) showed an EC50 [3] of 9.1 µM.
With CC1(C)C=Cc2c(c(O)cc3oc4c5c(cc(O)c4c(=O)c23)OC(CO)C5(C)C)O1 (stereo not given) the EC50 [1] was 8.9 µM and the EC50 [2] was over 50 µM.
With C=C(C)C(=O)Cc1c(OC)c(O)cc2oc3c4c(cc(O)c3c(=O)c12)OC(CO)C4(C)C (stereo not given) the EC50 [1] was 13.2 µM and the EC50 [2] was over 50 µM.
Compound CC1(C)CC[C@]2(C)CC[C@]3(C)[C@H]4CC=C5[C@@H](CC[C@H](O)C5(C)C)[C@]4(C)CC[C@@]3(C)[C@@H]2C1 [GLUTINOL] has an EC50 [3] of 12.9 µM.
C=CC(C)(C)c1c(O)cc(O)c2c(=O)c3c4c(c(O)cc3oc12)O[C@@H](C(C)(C)O)C4 showed an EC50 [1] of 12.2 µM and an EC50 [2] of over 50 µM.
